# In ChEMBL document CHEMBL4334455, “Synthesis of Usnic Acid Derivatives and Evaluation of Their Antiproliferative Activity against Cancer Cells” (J Nat Prod, 2019):
# pIC50: −log10 of the molar value. Calls of active or inactive are those of the source. The rule behind the calls is not given here.
# How the values were obtained:
# HeLa [1] = experiment: Antiproliferative activity against human HeLa cells assessed as reduction in cell viability after 48 hrs by MTT assay; assay type: functional, cell-based
# Summary of the method: (§1)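 Cells seeded at 4 × 10³/well for 24 h runs and for PC-3, or 2 × 10³/well for MCF-7 and HeLa 48 h runs, and attached overnight. Medium replaced with compound-containing medium for 24 or 48 h. MTT (4 mg mL⁻¹) added for the final 3 h, formazan dissolved in DMSO, absorbance read at 570 nm (reference 660 nm). IC₅₀ calculated from at least three independent experiments in duplicate, mean ± SE.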
# [2] = Cytotoxicity against human HDFa cells assessed as reduction in cell viability after 48 hrs by MTT assay; assay type: cell-based; summary of the method: as §1
# HeLa [3] = experiment: Cell cycle arrest in human HeLa cells assessed as reduction in cell population at S phase at 2.4 to 7.2 uM after 24 hrs by propidium iodide staining based flow cytometric analysis; assay type: functional
# MCF7 [4] = experiment: Antiproliferative activity against human MCF7 cells assessed as reduction in cell viability after 24 hrs by MTT assay; assay type: functional, cell-based; details: for pIC50: MCF7, 24 h; summary of the method: as §1
# HeLa [5] = experiment: Induction of cell cycle arrest in human HeLa cells assessed as accumulation of cells at G0/G1 phase 2.4 to 7.2 uM after 24 hrs by propidium iodide staining based flow cytometric analysis (reference value: 44%); assay type: functional
# [6] = Cytotoxicity against human HDFa cells assessed as reduction in cell viability after 24 hrs by MTT assay; assay type: cell-based; summary of the method: as §1
# PC-3 [7] = experiment: Cytostatic activity against human PC3 cells measured after 24 hrs by MTT assay; assay type: functional, cell-based; summary of the method: as §1
# PC-3 [8] = experiment: Antiproliferative activity against human PC3 cells assessed as reduction in cell viability after 24 hrs by MTT assay; assay type: functional, cell-based; details: PC-3, 24 h; summary of the method: as §1
# MCF7 [9] = experiment: Cytostatic activity against human MCF7 cells measured after 24 hrs by MTT assay; assay type: functional, cell-based; summary of the method: as §1
# HeLa [10] = experiment: Cell cycle arrest in human HeLa cells assessed as reduction in cell population at G2/M phase at 2.4 to 7.2 uM after 24 hrs by propidium iodide staining based flow cytometric analysis; assay type: functional
# PC-3 [11] = experiment: Antiproliferative activity against human PC3 cells assessed as reduction in cell viability after 48 hrs by MTT assay; assay type: functional, cell-based; details: PC-3, 48 h; summary of the method: as §1
# HeLa [12] = experiment: Cytostatic activity against human HeLa cells measured after 24 hrs by MTT assay; assay type: functional, cell-based; summary of the method: as §1
# MCF7 [13] = experiment: Antiproliferative activity against human MCF7 cells assessed as reduction in cell viability after 48 hrs by MTT assay; assay type: functional, cell-based; summary of the method: as §1
# HeLa [14] = experiment: Antiproliferative activity against human HeLa cells assessed as reduction in cell viability after 24 hrs by MTT assay; assay type: functional, cell-based; summary of the method: as §1
# HeLa [15] = experiment: Induction of cell cycle arrest in human HeLa cells assessed as accumulation of cells at G0/G1 phase after 24 hrs by propidium iodide staining based flow cytometric analysis; assay type: functional
# MCF7 [16] = experiment: Induction of cell cycle arrest in human MCF7 cells assessed as accumulation of cells at G0/G1 phase at 2.9 uM after 24 hrs by Propidium iodide staining based flow cytometric analysis (reference value: 47.8 +/- 0.42%); assay type: functional
# MCF7 [17] = experiment: Induction of cell cycle arrest in human MCF7 cells assessed as accumulation of cells at G2/M phase at 8.7 uM after 24 hrs by Propidium iodide staining based flow cytometric analysis (reference value: 27 +/- 2.97%); assay type: functional
# MCF7 [18] = experiment: Induction of cell cycle arrest in human MCF7 cells assessed as accumulation of cells at G2/M phase at 2.9 uM after 24 hrs by Propidium iodide staining based flow cytometric analysis (reference value: 27 +/- 2.97%); assay type: functional
# MCF7 [19] = experiment: Induction of cell cycle arrest in human MCF7 cells assessed as accumulation of cells at S phase at 8.7 uM after 24 hrs by Propidium iodide staining based flow cytometric analysis (reference value: 23.75 +/- 1.87%); assay type: functional
# MCF7 [20] = experiment: Induction of cell cycle arrest in human MCF7 cells assessed as accumulation of cells at G0/G1 phase at 8.7 uM after 24 hrs by Propidium iodide staining based flow cytometric analysis (reference value: 47.8 +/- 0.42%); assay type: functional
# MCF7 [21] = experiment: Induction of cell cycle arrest in human MCF7 cells assessed as accumulation of cells at S phase at 2.9 uM after 24 hrs by Propidium iodide staining based flow cytometric analysis (reference value: 23.75 +/- 1.87%); assay type: functional
# HeLa [22] = experiment: Cell cycle arrest in human HeLa cells assessed as accumulation of cells at G2/M phase at 8.7 uM after 24 hrs by propidium iodide staining based flow cytometric analysis; assay type: functional
# HeLa [23] = experiment: Cell cycle arrest in human HeLa cells assessed as accumulation of cells at S phase at 8.7 uM after 24 hrs by propidium iodide staining based flow cytometric analysis; assay type: functional
smiles,measurement,setting,value
CC(=O)c1c(O)c(C)c(O)c2c1OC1=Cc3c(c(C)nn3C)C(=O)[C@]12C,pIC50,"HeLa [1]; Homo sapiens, HeLa, 48 h",5.92
same,pIC50,[2],< 5.00
same,Activity,HeLa [3],Active
same,pIC50,MCF7 [4],< 5.00
same,Activity,HeLa [5],51 - 65%
same,pIC50,[6],< 5.00
same,Activity,PC-3 [7],inactive
same,pIC50,PC-3 [8],< 5.00
same,Activity,MCF7 [9],inactive
same,Activity,HeLa [10],Active
same,pIC50,PC-3 [11],< 5.00
same,Activity,HeLa [12],inactive
same,pIC50,"MCF7 [13]; Homo sapiens, MCF7, 48 h",< 5.00
same,pIC50,HeLa [14],5.57
CC(=O)c1c(O)c(C)c(O)c2c1OC1=Cc3c(c(C)nn3-c3ccc(C)cc3)C(=O)[C@]12C,inhibition,MCF7 [4],inactive
same,inhibition,MCF7 [13],inactive
CC(=O)c1c(O)c(C)c(O)c2c1OC1=Cc3c(c(C)nn3-c3ccc(Cl)c(Cl)c3)C(=O)[C@]12C,inhibition,MCF7 [4],inactive
same,inhibition,MCF7 [13],inactive
CC(=O)c1c(O)c(C)c(O)c2c1OC1=Cc3c(c(C)nn3-c3ccc(F)cc3)C(=O)[C@]12C,inhibition,MCF7 [4],inactive
same,inhibition,MCF7 [13],inactive
CC(=O)c1c(O)c(C)c(O)c2c1OC1=Cc3c(c(C)nn3-c3ccccc3)C(=O)[C@]12C,inhibition,MCF7 [4],inactive
same,inhibition,MCF7 [13],inactive
COc1ccc(-n2nc(C)c3c2C=C2Oc4c(C(C)=O)c(O)c(C)c(O)c4[C@]2(C)C3=O)cc1,inhibition,MCF7 [4],inactive
same,inhibition,MCF7 [13],inactive
CC(=O)c1c(O)c(C)c(O)c2c1OC1=Cc3c(c(C)nn3C)C(=O)C12C (racemic),pIC50,"HeLa [1]; Homo sapiens, HeLa, 48 h",5.96
same,pIC50,[2],< 5.00
same,Activity,HeLa [3],Active
same,pIC50,MCF7 [4],< 5.00
same,Activity,HeLa [15],Dose-dependent effect
same,Activity,HeLa [5],51 - 65%
same,pIC50,[6],< 5.00
same,Activity,PC-3 [7],inactive
same,pIC50,PC-3 [8],< 5.00
same,Activity,MCF7 [9],inactive
same,Activity,HeLa [10],Active
same,pIC50,PC-3 [11],< 5.00
same,Activity,HeLa [12],inactive
same,pIC50,"MCF7 [13]; Homo sapiens, MCF7, 48 h",< 5.00
same,pIC50,HeLa [14],5.57
CC(=O)c1c(O)c(C)c(O)c2c1OC1=Cc3c(c(C)nn3-c3ccc(C)cc3)C(=O)C12C (racemic),inhibition,MCF7 [4],inactive
same,inhibition,MCF7 [13],inactive
CC(=O)c1c(O)c(C)c(O)c2c1OC1=Cc3c(c(C)nn3-c3ccc(Cl)c(Cl)c3)C(=O)C12C (racemic),inhibition,MCF7 [4],inactive
same,inhibition,MCF7 [13],inactive
CC(=O)c1c(O)c(C)c(O)c2c1OC1=Cc3c(c(C)nn3-c3ccc(F)cc3)C(=O)C12C (racemic),inhibition,MCF7 [4],inactive
same,inhibition,MCF7 [13],inactive
CC(=O)c1c(O)c(C)c(O)c2c1OC1=Cc3c(c(C)nn3-c3ccccc3)C(=O)C12C (racemic),inhibition,MCF7 [4],inactive
same,inhibition,MCF7 [13],inactive
COc1ccc(-n2nc(C)c3c2C=C2Oc4c(C(C)=O)c(O)c(C)c(O)c4C2(C)C3=O)cc1 (racemic),inhibition,MCF7 [4],inactive
same,inhibition,MCF7 [13],inactive
CC(=O)c1c(O)c(C)c(O)c2c1OC1=CC(=O)C(C(C)=O)C(=O)C12C (stereo in doubt; (+)-1) [listing 1 of 2 here],pIC50,HeLa [1]; hela,4.63 to 5.00
same,Activity,MCF7 [16],46%
same,Activity,MCF7 [17],24.8%
same,Activity,MCF7 [18],28.8%
same,Activity,MCF7 [19],22.4%
same,Activity,MCF7 [20],50.6%
same,pIC50,MCF7 [13]; mcf7,4.12 to 5.00
same,Activity,MCF7 [21],23%
CC(=O)c1c(O)c(C)c(O)c2c1OC1=CC(=O)C(C(C)=O)C(=O)C12C (stereo in doubt; (+)-1) [listing 2 of 2 here],Activity,HeLa [22],Active
same,Activity,HeLa [23],Active
CC(=O)c1c(O)c(C)c(O)c2c1OC1=CC(=O)C(C(C)=O)C(=O)C12C (stereo in doubt; (-)-1) [listing 1 of 2 here],pIC50,"HeLa [1]; Homo sapiens, HeLa, 48 h",< 5.00
same,Activity,MCF7 [16],46.95%
same,pIC50,[2],< 5.00
same,pIC50,MCF7 [4],< 5.00
same,pIC50,[6],< 5.00
same,Activity,MCF7 [17],24.95%
same,Activity,MCF7 [18],28.25%
same,pIC50,PC-3 [8],< 5.00
same,Activity,MCF7 [19],20.6%
same,pIC50,PC-3 [11],< 5.00
same,Activity,MCF7 [20],52.35%
same,pIC50,"MCF7 [13]; Homo sapiens, MCF7, 48 h",< 5.00
same,pIC50,HeLa [14],< 5.00
same,Activity,MCF7 [21],22.9%
CC(=O)c1c(O)c(C)c(O)c2c1OC1=CC(=O)C(C(C)=O)C(=O)C12C (stereo in doubt; (-)-1) [listing 2 of 2 here],Activity,HeLa [22],Active
same,Activity,HeLa [23],Active
